Experimental data from PubChem BioAssay.

Assay: LAP4-GFP expression modulators in yeast, confirmation, cell-based, cherry picks, flow cytometry, mother/daughter gates (AID 2271);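 note: ratio of sample to DMSO plate mean so 100% equals DMSO level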
Details: S. cerevisiae LAP4-GFP strain, 3 h, measured here: mother cell gate response, at 10 µM, stronger effect = higher value, 100 means same as DMSO control
Procedure, shortened: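 Test system: GFP-fusion yeast strain. Medium: synthetic complete (SC) yeast growth medium. Timing: 3 h treatment at 30 °C with rotation. Measured by: GFP by flow cytometry. Control set: positive rapamycin (400 ng/mL), negative DMSO.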

| Structure (SMILES) | GFP response relative to DMSO [%] |
| --- | --- |
| O=C(Nc1ccc(NC(=O)c2cc3ccccc3o2)cc1)c1ccc2c(c1)OCCO2 | 97.3 |
| Cc1ncc2c(n1)-c1cc(F)ccc1SC2 | 85.5 |
| Cc1ccc(S(=O)(=O)Cc2cc(F)c([N+](=O)[O-])cc2[N+](=O)[O-])cc1 | 223 |
| C/C(CC(=O)Nc1cc(C)ccn1)=N\NC(=O)c1cccc(F)c1 | 99.3 |
| CN=C(NC)SC1CC(=O)N(c2ccccc2)C1=O (centres undefined) | 103 |
| O=C1/C(=C\c2ccc(O)c(O)c2)SC(=S)N1Cc1ccccc1 | 116 |
| COc1cc(/C=C2\C(=O)N(CCC#N)N=C2C)c(Br)cc1OC(C)C | 168 |
| CCn1c(=O)c(C(=O)Nc2nc3ccccc3[nH]2)c(O)c2ccccc21 | 185 |
| CC1CN(c2nc3ccccn3c(=O)c2/C=C(\C#N)C(N)=O)CC(C)O1 (centres undefined) | 95.4 |
| CCOC(=O)CSC1=NC(=O)/C(=C\c2ccc(Cl)cc2)S1 | 186 |
| O=C(N/N=C/c1ccccc1Cl)c1cccc(F)c1 | 104 |
| CCN(CC)CCNC(=O)Cn1c(-c2ccccn2)nc2ccccc21 | 98.3 |
| COc1ccc(N2C(=O)C(Cl)=C(Nc3ccccc3OC)C2=O)cc1 | 98.4 |
| COc1ccc(C(=O)/C=C/c2ccccc2C(F)(F)F)cc1 | 98.3 |
| O=C(COc1ccc(F)cc1Cl)Nc1nc(-c2ccccn2)cs1 | 137 |
| COc1ccc(/C=N/NC(=O)C2(C)NC(C)(C)Cc3ccccc32)cc1 (centres undefined) | 96.1 |
| COc1ccc(OC)c(C2CC(c3c(-c4ccccc4)c4cc(Cl)ccc4[nH]c3=O)=NN2S(C)(=O)=O)c1 (centres undefined) | 97.2 |
| Cc1ccc(/C=C/C(=O)N2CC(C)CC(C)C2)o1 (centres undefined) | 113 |
| COc1ccc(CCNC2=C(Cl)C(=O)N(CCc3ccc(OC)c(OC)c3)C2=O)cc1OC | 100 |
| O=S1(=O)Nc2c(ccc3cccnc23)-c2ccccc21 | 163 |

| Structure (SMILES) | GFP response relative to DMSO [%] |
| --- | --- |
| O=C(/C=C/c1cc(Br)ccc1O)c1ccco1 | 153 |
| COc1cc(NC(C)=O)ccc1NC(=O)c1cc2ccccc2o1 | 96.2 |
| COc1ccc(CC2=CC(=O)c3ccccc3C2=O)cc1 | 102 |
| C=CCn1cc(/C=C/c2cc[n+](C)cc2)c2ccccc21 | 108 |
| C[n+]1ccc(/C=C/c2c[nH]c3ccc(F)cc23)cc1 | 115 |
| CCSc1nnc(NC(=O)c2nc(S(=O)(=O)Cc3ccc(F)cc3)ncc2Cl)s1 | 103 |
| COc1ccc(C2c3c(oc4ccccc4c3=O)C(=O)N2CCN2CCOCC2)cc1OC (centres undefined) | 114 |
| Cc1ccc(C(=O)c2c3ccccc3[n+]([O-])n2CCO)cc1 | 94 |
| CC(=O)Nc1ccc(S(=O)(=O)NC(CC(=O)NCCC2=CCCCC2)C(C)C)cc1 (centres undefined) | 96.1 |
| Cc1ccc(C(=O)NNC(=S)NC(=O)COc2ccccc2)cc1 | 203 |
| Cc1occc1-c1nnc(-c2cc([N+](=O)[O-])cc([N+](=O)[O-])c2)o1 | 149 |
| Cc1ccc(NS(=O)(=O)c2ccc(CCC(=O)N3CCOCC3)cc2)cc1 | 95.1 |
| O=C1Nc2ccc(Br)cc2/C1=C/C1CC=CCC1 (centres undefined) | 135 |
| CN1CC(=O)NC1=NC(=O)C12CC3CC(CC(C3)C1)C2 | 103 |
| O=S(=O)(c1ccc(Oc2ccccc2)cc1)N1CCOCC1 | 97.2 |
| COc1cc(NC(=O)c2oc3ccccc3c2C)ccc1NC(=O)c1ccco1 | 100 |
| CCCN1CCN(C(=O)c2oc3ccccc3c2NC(=O)COc2ccc(OC)cc2)CC1 | 95.1 |
| COc1cc(/C=C2\N=C(c3ccccc3)OC2=O)ccc1OC(C)=O | 102 |
| COc1ccc(NC(=O)/C(Cl)=C(/Cl)S(=O)Cc2ccccc2)cn1 (centres undefined) | 243 |
